Test results reported in ChEMBL document CHEMBL1149321, “Synthesis, radiosynthesis, and biological evaluation of carbon-11 and iodine-123 labeled 2beta-carbomethoxy-3beta-[4'-((Z)-2-haloethenyl)phenyl]tropanes: candidate radioligands for in vivo imaging of the serotonin transporter” (J Med Chem, 2004).

Columns and labels:
Rattus norvegicus [1] = test: Distribution in brainstem of rat brain after intravenous administration by using [123I]ZIET after 60 min; assay type: ADME, organism-based; conditions: in vivo, 1 h
Method in brief: (§1)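 Male Sprague–Dawley rats (200–250 g), fed ad libitum, given ~20 μCi radiotracer iv via tail-vein cannula in 0.2 mL 10% ethanol/saline under ketamine/xylazine im anesthesia. Killed at 5, 30, 60 or 120 min (n = 5; n = 4 at 120 min). Brain regions dissected, weighed, gamma-counted with dose standards, decay-corrected; mean %ID/g ± SE.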

[2] = Ratio of radioactivity in frontal cortex of rat brain to that of rat cerebellum after intravenous administration after 5 min; assay type: functional
Method in brief: (§2)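 Male Sprague–Dawley rats (200–250 g) given ~20 μCi [123I] tracer iv in 0.2 mL 10% ethanol/saline under ketamine/xylazine; killed at 5, 30, 60, 120 min (n = 5; n = 4 at 120 min). Brain regions dissected, gamma counted, decay-corrected to %ID/g; regional uptake divided by cerebellum.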

Rattus norvegicus [3] = test: Distribution of the radio labelled compound in rest of rat brain after intravenous administration in presence of reboxetine after 60 min; assay type: ADME, organism-based; conditions: in vivo, 1 h
Method in brief: (§3)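 Male Sprague–Dawley rats (200–250 g) under ketamine/xylazine anaesthesia with tail-vein cannulas. Blocker or none given 15 min before ~20 μCi [123I] tracer iv in 0.2 mL 10% ethanol/saline; blocker dose 4 mg/kg.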

[4] = Ratio of radioactivity in hypothalamus of rat brain to that of rat cerebellum after intravenous administration after 120 min; assay type: functional; method in brief: as §2
Rattus norvegicus [5] = test: Distribution in hippocampus of rat brain after intravenous administration by using [123I]ZIET after 5 min; assay type: ADME, organism-based; conditions: in vivo; method in brief: as §1
Rattus norvegicus [6] = test: Distribution in striatum of rat brain after intravenous administration by using [123I]-ZIET after 30 min; assay type: ADME, organism-based; conditions: in vivo, 0.5 h; method in brief: as §1
[7] = Ratio of radioactivity in frontal cortex of rat brain to that of rat cerebellum after intravenous administration after 60 min; assay type: functional; method in brief: as §2
Rattus norvegicus [8] = test: Distribution of the radio labelled compound in cerebellum of rat brain after intravenous administration in presence of citalopram after 60 min; assay type: ADME, organism-based; conditions: in vivo, 1 h; method in brief: as §3
Rattus norvegicus [9] = test: Distribution in hippocampus of rat brain after intravenous administration by using [123I]ZIET after 30 min; assay type: ADME, organism-based; conditions: in vivo, 0.5 h; method in brief: as §1
Rattus norvegicus [10] = test: Distribution in blood […] after intravenous administration by using [123I]-ZIET after 30 min; assay type: ADME, organism-based; conditions: in vivo, 0.5 h; method in brief: as §1
[11] = Ratio of radioactivity in occipital cortex of rat brain to that of rat cerebellum after intravenous administration after 5 min; assay type: functional; method in brief: as §2
[12] = Ratio of radioactivity in hippocampus of rat brain to that of rat cerebellum after intravenous administration after 5 min; assay type: functional; method in brief: as §2
Rattus norvegicus [13] = test: Distribution in rest of rat brain after intravenous administration by using [123I]ZIET after 30 min; assay type: ADME, organism-based; conditions: in vivo, 0.5 h; method in brief: as §1
Rattus norvegicus [14] = test: Distribution in blood of rat brain after intravenous administration by using [123I]ZIET after 120 min; assay type: ADME, organism-based; conditions: in vivo, 2 h; method in brief: as §1
[15] = Ratio of radioactivity in striatum of rat brain to that of rat cerebellum after intravenous administration after 30 min; assay type: functional; method in brief: as §2
Rattus norvegicus [16] = test: Distribution in striatum of rat brain after intravenous administration by using [123I]ZIET after 60 min; assay type: ADME, organism-based; conditions: in vivo, 1 h; method in brief: as §1
Rattus norvegicus [17] = test: Distribution in hypothalamus of rat brain after intravenous administration by using [123I]ZIET after 5 min; assay type: ADME, organism-based; conditions: in vivo; method in brief: as §1
Rattus norvegicus [18] = test: Distribution of the radio labelled compound in brainstem of rat brain after intravenous administration in absence of blocker after 60 min; assay type: ADME, organism-based; conditions: in vivo, 1 h
Method in brief: (§4)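 Male Sprague–Dawley rats (200–250 g), ketamine/xylazine anesthesia, tail-vein cannula. Blocker (4 mg/kg) or nothing given 15 min before iv [123I]ZIET in 10% ethanol/saline. Killed 60 min post-tracer.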

Rattus norvegicus [19] = test: Distribution of the radio labelled compound in hippocampus of rat brain after intravenous administration in presence of citalopram after 60 min; assay type: ADME, organism-based; conditions: in vivo, 1 h; method in brief: as §3
Rattus norvegicus [20] = test: Distribution in occipital cortex of rat brain after intravenous administration by using [123I]ZIET after 5 min; assay type: ADME, organism-based; conditions: in vivo; method in brief: as §1
[21] = Ratio of radioactivity in occipital cortex of rat brain to that of rat cerebellum after intravenous administration after 60 min; assay type: functional; method in brief: as §2
Rattus norvegicus [22] = test: Distribution in cerebellum of rat brain after intravenous administration by using [123I]ZIET after 60 min; assay type: ADME, organism-based; conditions: in vivo, 1 h; method in brief: as §1
Rattus norvegicus [23] = test: Distribution in brainstem of rat brain after intravenous administration by using [123I]ZIET after 5 min; assay type: ADME, organism-based; conditions: in vivo; method in brief: as §1
[24] = Ratio of radioactivity in hippocampus of rat brain to that of rat cerebellum after intravenous administration after 120 min; assay type: functional; method in brief: as §2
Rattus norvegicus [25] = test: Distribution of the radio labelled compound in thyroid of rat brain after intravenous administration in absence of blocker after 60 min; assay type: ADME, organism-based, Thyroid gland; conditions: in vivo, 1 h; method in brief: as §3
Rattus norvegicus [26] = test: Distribution of the radio labelled compound in hypothalamus of rat brain after intravenous administration in presence of citalopram after 60 min; assay type: ADME, organism-based; conditions: in vivo, 1 h; method in brief: as §3
Rattus norvegicus [27] = test: Distribution of the radio labelled compound in brainstem of rat brain after intravenous administration in presence of RTI-113 after 60 min; assay type: ADME, organism-based; conditions: in vivo, 1 h; method in brief: as §4
Rattus norvegicus [28] = test: Distribution in brainstem of rat brain after intravenous administration by using [123I]ZIET after 30 min; assay type: ADME, organism-based; conditions: in vivo, 0.5 h; method in brief: as §1
[29] = Ratio of radioactivity in frontal cortex of rat brain to that of rat cerebellum after intravenous administration after 120 min; assay type: functional; method in brief: as §2
Rattus norvegicus [30] = test: Distribution of the radio labelled compound in thyroid of rat brain after intravenous administration in presence of RTI-113 after 60 min; assay type: ADME, organism-based, Thyroid gland; conditions: in vivo, 1 h; method in brief: as §3
Rattus norvegicus [31] = test: Distribution of the radio labelled compound in hypothalamus of rat brain after intravenous administration in presence of reboxetine after 60 min; assay type: ADME, organism-based; conditions: in vivo, 1 h; method in brief: as §3
[32] = Ratio of radioactivity in rest of rat brain to that of rat cerebellum after intravenous administration after 30 min; assay type: functional; method in brief: as §2
[33] = Ratio of radioactivity in occipital cortex of rat brain to that of rat cerebellum after intravenous administration after 30 min; assay type: functional; method in brief: as §2
Rattus norvegicus [34] = test: Distribution of the radio labelled compound in frontal cortex of rat brain after intravenous administration in presence of reboxetine after 60 min; assay type: ADME, organism-based; conditions: in vivo, 1 h; method in brief: as §3
[35] = Ratio of radioactivity in brainstem of rat brain to that of rat cerebellum after intravenous administration after 60 min; assay type: functional; method in brief: as §2
Rattus norvegicus [36] = test: Distribution of the radio labelled compound in blood of rat brain after intravenous administration in absence of blocker after 60 min; assay type: ADME, organism-based; conditions: in vivo, 1 h; method in brief: as §4
Rattus norvegicus [37] = test: Distribution in blood […] after intravenous administration by using [123I]-ZIET after 60 min; assay type: ADME, organism-based; conditions: in vivo, 1 h; method in brief: as §1
Rattus norvegicus [38] = test: Distribution of the radio labelled compound in thyroid of rat brain after intravenous administration in presence of reboxetine after 60 min; assay type: ADME, organism-based, Thyroid gland; conditions: in vivo, 1 h; method in brief: as §3
Rattus norvegicus [39] = test: Distribution in striatum of rat brain after intravenous administration by using [123I]ZIET after 120 min; assay type: ADME, organism-based; conditions: in vivo, 2 h; method in brief: as §1
Rattus norvegicus [40] = test: Distribution in frontal cortex of rat brain after intravenous administration by using [123I]-ZIET after 30 min; assay type: ADME, organism-based; conditions: in vivo, 0.5 h; method in brief: as §1
Rattus norvegicus [41] = test: Distribution in blood of rat brain after intravenous administration by using [123I]ZIET after 5 min; assay type: ADME, organism-based; conditions: in vivo; method in brief: as §1
Rattus norvegicus [42] = test: Distribution in hippocampus of rat brain after intravenous administration by using [123I]ZIET after 120 min; assay type: ADME, organism-based; conditions: in vivo, 2 h; method in brief: as §1
Rattus norvegicus [43] = test: Distribution of the radio labelled compound in brainstem of rat brain after intravenous administration in presence of citalopram after 60 min; assay type: ADME, organism-based; conditions: in vivo, 1 h; method in brief: as §4
Rattus norvegicus [44] = test: Distribution of the radio labelled compound in striatum of rat brain after intravenous administration in presence of reboxetine after 60 min; assay type: ADME, organism-based; conditions: in vivo, 1 h; method in brief: as §3

Compound `COC(=O)C1C(c2ccc(/C=C\[123I])cc2)CC2CCC1N2C` (centres undefined) has an Activity (Rattus norvegicus [1]) of 0.54, a Ratio [2] of 1.3 and an Activity (Rattus norvegicus [3]) of 0.34. The Ratio [4] was 4.3, the Activity (Rattus norvegicus [5]) was 0.38 and the Activity (Rattus norvegicus [6]) was 0.76. It also gave a Ratio [7] of 2.6, an Activity (Rattus norvegicus [8]) of 0.1 and an Activity (Rattus norvegicus [9]) of 0.72. For the same compound, the Activity (Rattus norvegicus [10]) was 0.53, the Ratio [11] was 1.3 and the Ratio [12] was 1.1. It also gave an Activity (Rattus norvegicus [13]) of 0.66, an Activity (Rattus norvegicus [14]) of 0.38 and a Ratio [15] of 1.8. The Activity (Rattus norvegicus [16]) was 0.71, the Activity (Rattus norvegicus [17]) was 0.36 and the Activity (Rattus norvegicus [18]) was 0.33. It also gave an Activity (Rattus norvegicus [19]) of 0.17, an Activity (Rattus norvegicus [20]) of 0.45 and a Ratio [21] of 2.3. For the same compound, the Activity (Rattus norvegicus [22]) was 0.27, the Activity (Rattus norvegicus [23]) was 0.35 and the Ratio [24] was 3.4. It also gave an Activity (Rattus norvegicus [25]) of 0.54, an Activity (Rattus norvegicus [26]) of 0.2 and an Activity (Rattus norvegicus [27]) of 0.35. The Activity (Rattus norvegicus [28]) was 0.65, the Ratio [29] was 3.4 and the Activity (Rattus norvegicus [30]) was 1.01. For the same compound, the Activity (Rattus norvegicus [31]) was 0.46, the Ratio [32] was 1.6 and the Ratio [33] was 1.8. It also gave an Activity (Rattus norvegicus [34]) of 0.47, a Ratio [35] of 2 and an Activity (Rattus norvegicus [36]) of 0.22. It also gave an Activity (Rattus norvegicus [37]) of 0.43, an Activity (Rattus norvegicus [38]) of 1.12 and an Activity (Rattus norvegicus [39]) of 0.52. For the same compound, the Activity (Rattus norvegicus [40]) was 0.82, the Activity (Rattus norvegicus [41]) was 0.45 and the Activity (Rattus norvegicus [42]) was 0.47. The Activity (Rattus norvegicus [43]) was 0.14 and the Activity (Rattus norvegicus [44]) was 0.45.
